How the values were obtained:
MC-38 [1] = assay: Activity against advanced carcinoma C38 Tumor in CDF1 Mice at dose 4.0 mg/Kg measured as % inhibition of tumor; assay type: functional; conditions: Mus musculus
MC-38 [2] = assay: Number of toxic deaths/number of mice in a group of non tumored mice treated in parallel with the tumor-bearing mice and observed for 100 days at a dose 2.0 mg/kg; value given as 0/9; assay type: functional, Mus musculus
How it was run: (§1)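 Non-tumored CDF1 mice were treated in parallel with colon 38 tumor-bearing mice: iv injections on days 1, 5 and 9, groups of nine. Deaths were counted over 100 days of observation and reported as toxic deaths / mice in group.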

MC-38 [3] = assay: Number of toxic deaths/number of mice in a group of non tumored mice treated in parallel with the tumor-bearing mice and observed for 100 days at a dose 5.0 mg/kg; value given as 8/9; assay type: toxicity, organism-based; parameters: dose 5 mg/kg; conditions: mouse, in vivo, 2400 h; how it was run: as §1
MC-38 [4] = assay: Mean survival time of treated / untreated group x100. (number of over 100-day survivors/number of total mice in the group) at a dose 3.0 mg/kg; assay type: functional, Mus musculus
How it was run: (§2)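 CDF1 mice were implanted sc on day 0 with colon 38 adenocarcinoma fragments (70 mg) and given iv drug on days 1, 5 and 9. %T/C = median survival of treated / untreated × 100. Number of mice surviving over 100 days / group total is given in parentheses.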

P388 [5] = assay: Antitumor activity in P388/ADR (adriamycin resistant), in male BDF1 mice measured as optimal dose at dose 2.5-4.5 mg/kg/ inj, ip
MC-38 [6] = assay: Activity against advanced carcinoma C38 Tumor in CDF1 Mice at dose 2.0 mg/Kg measured as % inhibition of tumor; assay type: functional; conditions: Mus musculus
MC-38 [7] = assay: Number of toxic deaths/number of mice in a group of non tumored mice treated in parallel with the tumor-bearing mice and observed for 100 days at a dose 3.0 mg/kg; value given as 0/9; assay type: functional, Mus musculus; how it was run: as §1
MC-38 [8] = assay: Mean survival time of treated / untreated group x100. (number of over 100-day survivors/number of total mice in the group) at a dose 4.0 mg/kg; assay type: functional, Mus musculus; how it was run: as §2
P388 [9] = assay: Antitumor activity in P388/S(AMD sensitive) in male BDF1 mice measured as optimal dose
MC-38 [10] = assay: Activity against advanced carcinoma C38 Tumor in CDF1 Mice at dose 3.0 mg/Kg measured as % inhibition of tumor; assay type: functional; conditions: Mus musculus
MC-38 [11] = assay: Number of toxic deaths/number of mice in a group of non tumored mice treated in parallel with the tumor-bearing mice and observed for 100 days at a dose 4.0 mg/kg; value given as 3/9; assay type: toxicity, organism-based; parameters: dose 4 mg/kg; conditions: mouse, in vivo, 2400 h; how it was run: as §1
Rattus norvegicus [12] = species: Rattus norvegicus; assay: The formation of adrenochrome from epinephrine in the presence of SOD(super oxide dismutase); + denotes ' Inhibited'; assay type: functional
How it was run: (§3)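 Drug-stimulated superoxide generation with rat liver microsomal enzymes and NADPH as cofactor. NADPH oxidation was read at 340 nm. Adrenochrome formed from epinephrine was read at 480 nm, with or without superoxide dismutase. % stimulation = [(drug-stimulated rate − basal rate)/basal rate] × 100. Values are mean ± standard error of triplicate analyses.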

MC-38 [13] = assay: Number of toxic deaths/number of mice in a group of non tumored mice treated in parallel with the tumor-bearing mice and observed for 100 days at a dose 0.60 mg/kg; value given as 0/9; assay type: functional, Mus musculus; conditions: dose 0.6 mg/kg; how it was run: as §1
MC-38 [14] = assay: Number of toxic deaths/number of mice in a group of non tumored mice treated in parallel with the tumor-bearing mice and observed for 100 days at a dose 1. 20 mg/Kg; value given as 4/9; assay type: toxicity, cell-based; conditions: mouse, in vivo, 2400 h; how it was run: as §1
MC-38 [15] = assay: Number of toxic deaths/number of mice in a group of non tumored mice treated in parallel with the tumor-bearing mice and observed for 100 days at a dose 0.30 mg/kg; value given as 0/9; assay type: functional, Mus musculus; conditions: dose 0.3 mg/kg; how it was run: as §1
P388 [16] = assay: Antitumor activity in P388/ADR (adriamycin resistant), in male BDF1 mice measured as optimal dose at dose 0.10-0.8 mg/kg
P388 (Mus musculus) = assay: 50% inhibition of incorporation of precursor [3H]thymidine into DNA P388 cell lines; conditions: P388, 2 h
HT-29 [17] = assay: 50% inhibition of incorporationf precursor [3H]thymidine into DNA HT-29 cell lines; assay type: functional, cell-based; conditions: Homo sapiens, HT-29, 2 h
How it was run: (§4)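 HT-29 colon carcinoma monolayers, 10^4 cells per well, five wells per concentration. Drug exposure lasted 2 h, with [³H]thymidine and [2-¹⁴C]uridine (0.5 μCi each) added for the last hour. Cells were washed, trypsinized, counted and precipitated onto glass-fiber filters with 10% TCA. Acid-precipitable radioactivity was measured. IC50 is the concentration inhibiting 50% of incorporation; data are averages of replicate experiments.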

MC-38 [18] = assay: Number of toxic deaths/number of mice in a group of non tumored mice treated in parallel with the tumor-bearing mice and observed for 100 days at a dose 0.15 mg/kg; value given as 1/9; assay type: toxicity, organism-based; parameters: dose 0.15 mg/kg; conditions: mouse, in vivo, 2400 h; how it was run: as §1
MC-38 [19] = assay: Activity against advanced carcinoma C38 tumor in CDF1 Mice at dose 0.60 mg/kg measured as % inhibition of tumor; assay type: functional; conditions: Mus musculus
MC-38 [20] = assay: Activity against advanced carcinoma C38 tumor in CDF1 Mice at dose 1.20 mg/kg measured as % inhibition of tumor; assay type: functional; conditions: Mus musculus
HT-29 [21] = assay: 50% inhibition of incorporationf precursor [3H]thymidine into RNA HT-29 cell lines; assay type: functional, cell-based; conditions: Homo sapiens, HT-29, 2 h; in the assay text read “[14C]uridine” for “[3H]thymidine”; how it was run: as §4
MC-38 [22] = assay: Mean survival time of treated / untreated group x100. (number of over 100-day survivors/number of total mice in the group) at a dose 0.15 mg/kg; assay type: functional, Mus musculus; how it was run: as §2
MC-38 [23] = assay: Mean survival time of treated / untreated group x100. (number of over 100-day survivors/number of total mice in the group) at a dose 0.30 mg/kg; assay type: functional, Mus musculus; conditions: dose 0.3 mg/kg; how it was run: as §2
MC-38 [24] = assay: Activity against advanced carcinoma C38 tumor in CDF1 Mice at dose 0.30 mg/kg measured as % inhibition of tumor; assay type: functional; conditions: Mus musculus
MC-38 [25] = assay: Mean survival time of treated / untreated group x100. (number of over 100-day survivors/number of total mice in the group) at a dose 1.20 mg/kg; assay type: functional, Mus musculus; conditions: dose 1.2 mg/kg; how it was run: as §2
Rattus norvegicus [26] = species: Rattus norvegicus; assay: Stimulation of NADPH oxidation in the presence of rat liver microsomes; assay type: functional; how it was run: as §3
P388 [27] = assay: 50% inhibition of incorporation precursor [14C]uridine into RNA P388 cell lines; assay type: functional, cell-based; conditions: Mus musculus
MC-38 [28] = assay: Activity against advanced carcinoma C38 tumor in CDF1 Mice at dose 0.15 mg/kg measured as % inhibition of tumor; assay type: functional; conditions: Mus musculus
Rattus norvegicus [29] = species: Rattus norvegicus; assay: The formation of adrenochrome from epinephrine in the absence of SOD(super oxide dismutase); assay type: functional; how it was run: as §3
B16 [30] = assay: in vivo Antitumor activity against B16 melanoma cells at dose 300 ug/Kg /inj measured as mean survival time (MST); assay type: functional, Mus musculus
How it was run: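 B16 melanoma implanted ip on day 0 as 0.2 mL of a 1:5 (weight/volume) brei, in groups of nine BDF₁ mice; drugs given ip. MST is the median survival time in days, with the range of days of death of individual animals; % ILS is percent increase in life span, with survivors on day 65 over total injected.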

B16 [31] = assay: In vivo antitumor activity against B16 melanoma cells at a optimal dose measured as %ILS (%increase life span) at a dose 300 micro g/Kg/inj; assay type: functional, Mus musculus
How it was run: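 BDF1 mice in groups of nine were implanted ip on day 0 with 0.2 mL of 1:5 (w/v) B16 melanoma brei; drugs were given ip. Survival is reported as median survival time in days with range, and as %ILS, with survivors counted on day 65 out of total injected.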

MC-38 [32] = assay: Mean survival time of treated / untreated group x100. (number of over 100-day survivors/number of total mice in the group) at a dose 0.60 mg/kg; assay type: functional, Mus musculus; conditions: dose 0.6 mg/kg; how it was run: as §2
P388 [33] = assay: Antitumor activity in P388/S(AMD sensitive) in male BDF1 mice measured as optimal dose; remark: listed apart in the source

COc1cccc2c1C(=O)c1c(O)c3c(c(O)c1C2=O)C[C@@](O)(C(=O)CO)C[C@@H]3O[C@H]1C[C@H](N)[C@H](O)[C@H](C)O1 [DOXORUBICIN]
inhibition in vivo at 4 mg/kg (MC-38 [1]): 93%
Toxic deaths (MC-38 [2]): 0
Toxic deaths (MC-38 [3]): 8
T/C (MC-38 [4]): 98%
optimal dose (P388 [5]): 3.5 mg/kg
inhibition in vivo at 2 mg/kg (MC-38 [6]): 29%
Toxic deaths (MC-38 [7]): 0
T/C (MC-38 [8]): 250%
optimal dose (P388 [9]): 3 mg/kg
inhibition in vivo at 3 mg/kg (MC-38 [10]): 70%
Toxic deaths (MC-38 [11]): 3

Cc1c2oc3c(C)c4oc(-c5ccccc5)nc4c(C(=O)N[C@@H]4C(=O)N[C@H](C(C)C)C(=O)N5CCC[C@H]5C(=O)N(C)CC(=O)N(C)[C@@H](C(C)C)C(=O)O[C@@H]4C)c3nc-2c(C(=O)N[C@@H]2C(=O)N[C@H](C(C)C)C(=O)N3CCC[C@H]3C(=O)N(C)CC(=O)N(C)[C@@H](C(C)C)C(=O)O[C@@H]2C)c(N)c1=O
Adrenochrome formation (Rattus norvegicus [12]): Inhibited
Toxic deaths (MC-38 [13]): 0
Toxic deaths (MC-38 [14]): 4
Toxic deaths (MC-38 [15]): 0
optimal dose (P388 [16]): 0.6 mg/kg
IC50 (P388 (Mus musculus)): 0.78 µM
IC50 (HT-29 [17]): 0.58 µM
Toxic deaths (MC-38 [18]): 1
inhibition in vivo at 0.6 mg/kg (MC-38 [19]): 83%
inhibition in vivo at 1.2 mg/kg (MC-38 [20]): 88%
IC50 (HT-29 [21]): 0.068 µM
T/C (MC-38 [22]): 103%
T/C (MC-38 [23]): 137%
inhibition in vivo at 0.3 mg/kg (MC-38 [24]): 70%
T/C (MC-38 [25]): 103%
NADPH oxidation (nM min-1 (mg of protein)-1) (Rattus norvegicus [26]): 65
IC50 (P388 [27]): 0.07 µM
inhibition in vivo at 0.15 mg/kg (MC-38 [28]): 29%
Adrenochrome formation (Rattus norvegicus [29]): 18.8 nM min-1 (mg of protein)-1
MST (B16 [30]): 59
ILS (B16 [31]): 103%
T/C (MC-38 [32]): 170%
optimal dose (P388 [33]): 0.35 mg/kg
